ChEMBL document CHEMBL2424550, “Discovery of cyclic sulfoxide hydroxyethylamines as potent and selective β-site APP-cleaving enzyme 1 (BACE1) inhibitors: structure based design and in vivo reduction of amyloid β-peptides” (Bioorg Med Chem Lett, 2013)

Legend:
[1] = Lipophilicity, log P of the compound; type: physicochemical; conditions: octanol/water
[2] = Dissociation constant, pKa of the compound; type: physicochemical
How it was run: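 Measured by multi-wavelength UV spectroscopy across a linear pH gradient of 2–12 units.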

[3] = Apparent permeability of the compound in MDCK cells expressing human MDR1; type: ADME, cell-based, Canis lupus familiaris; conditions: dog
How it was run: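 Apparent permeability (Papp, […]) measured across MDR1-MDCK cell monolayers transfected with human MDR1.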

[4] = tested on: Brain; experiment: Drug level in APP51/16 transgenic female mouse brain at 100 umol/kg, po after 4 hrs; type: ADME, organism-based; conditions: in vivo
How it was run: (§1)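 APP51/16 transgenic mice received an oral suspension in water with 2% cremophor. Parent inhibitor measured 4 h post-dose in blood (nmol/mL) and brain (nmol/g).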

[5] = Drug level in APP51/16 transgenic female mouse blood at 100 umol/kg, po after 4 hrs; type: ADME, organism-based; conditions: whole blood, read-out: Drug uptake; how it was run: as §1
[6] = Clearance in mouse liver microsomes; type: ADME, Microsome; conditions: read-out: CLH
How it was run: (§2)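 Compounds incubated at 37 °C with human or mouse liver microsomes.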

[7] = Clearance in human liver microsomes; type: ADME, Microsome; conditions: read-out: CLH; how it was run: as §2
[8] = tested on: Brain; experiment: Drug level in APP51/16 transgenic male mouse brain at 180 umol/kg, po after 4 hrs; type: ADME, organism-based; conditions: in vivo
How it was run: (§3)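 Inhibitor given orally to APP51/16 transgenic mice as a suspension in water with 2% cremophor; ritonavir (12.5 mg/kg po, 0.5 h before inhibitor) where noted. Blood concentration (nmol/mL) and brain concentration (nmol/g) determined 4 h after dosing.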

[9] = Drug level in APP51/16 transgenic male mouse blood at 180 umol/kg, po after 4 hrs; type: ADME, organism-based; conditions: whole blood, read-out: Drug uptake; how it was run: as §3
[10] = Bioavailability in mouse; type: ADME, organism-based; conditions: in vivo
[11] = Clearance in mouse; type: ADME, organism-based; conditions: in vivo
[12] = tested on: Brain; experiment: Drug level in APP51/16 transgenic male mouse brain at 60 umol/kg, po after 4 hrs; type: ADME, organism-based; conditions: in vivo; how it was run: as §3
[13] = tested on: Brain; experiment: Drug level in APP51/16 transgenic male mouse brain at 100 umol/kg, po after 4 hrs; type: ADME, organism-based; conditions: in vivo; how it was run: as §3
[14] = Drug level in APP51/16 transgenic male mouse blood at 100 umol/kg, po after 4 hrs; type: ADME, organism-based; conditions: whole blood, read-out: Drug uptake; how it was run: as §3
[15] = Drug level in APP51/16 transgenic male mouse blood at 60 umol/kg, po after 4 hrs; type: ADME, organism-based; conditions: whole blood, read-out: Drug uptake; how it was run: as §3

For CC(C)(C)c1cccc(CN[C@H]2CS(=O)(=O)C[C@@H](Cc3cc(F)c(N)c(OC(C(F)(F)F)C(F)(F)F)c3)[C@@H]2O)c1, which logP [1] is on record?
Its logP is 5.1.

And the pKa [2]?
Its pKa is 5.7.

What about the Papp [3] of the same molecule?
The Papp was 4 ×10⁻⁶ cm/s.

With [2H]C([2H])(N[C@H]1C[S@+]([O-])C[C@@H](Cc2cc(F)c(N)c(O[C@H](COC)C(F)(F)F)c2)[C@@H]1O)c1cccc(C(C)C)c1 as the molecule, how does the Drug uptake [4] read?
The Drug uptake was 0.3 nmol/g.

And the concentration at 4 h [5]?
The concentration at 4 h was 1500 nM.

And the microsomal CLint [6]?
Its microsomal CLint is 660 µL/min/mg.

What about the microsomal CLint [7] of the same molecule?
The microsomal CLint was 600 µL/min/mg.

What about the logP [1] of the same molecule?
The logP was 3.7.

What does the source list for COC[C@@H](Oc1cc(C[C@@H]2C[S@@+]([O-])C[C@H](N[C@H](C)c3cccc(C(C)(C)C)c3)[C@H]2O)cc(F)c1N)C(F)(F)F?
Drug uptake [4]: 0.7 nmol/g; concentration at 4 h [5]: 5400 nM; microsomal CLint [6]: 730 µL/min/mg; microsomal CLint [7]: 600 µL/min/mg; Papp [3]: 17 ×10⁻⁶ cm/s

With COC[C@@H](Oc1cc(C[C@@H]2C[S@@+]([O-])C[C@H](NCc3cc(C(C)(C)C)ccc3F)[C@H]2O)cc(F)c1N)C(F)(F)F as the molecule, how does the microsomal CLint [6] read?
The microsomal CLint was 580 µL/min/mg.

And the microsomal CLint [7]?
Its microsomal CLint is 400 µL/min/mg.

What about the logP [1] of the same molecule?
The logP was 4.1.

And the Papp [3]?
The Papp was 24 ×10⁻⁶ cm/s.

With COC[C@@H](Oc1cc(C[C@@H]2C[S@@+]([O-])C[C@H](NCc3cccc(C(C)(C)CO)c3)[C@H]2O)cc(F)c1N)C(F)(F)F as the molecule, how does the microsomal CLint [6] read?
Its microsomal CLint is 210 µL/min/mg.

What about the microsomal CLint [7] of the same molecule?
Its microsomal CLint is 80 µL/min/mg.

And the logP [1]?
Its logP is 3.4.

What about the Papp [3] of the same molecule?
Its Papp is 10 ×10⁻⁶ cm/s.

For COC[C@@H](Oc1cc(C[C@@H]2C[S@@+]([O-])C[C@H](NCc3cccc(C(C)(C)O)c3)[C@H]2O)cc(F)c1N)C(F)(F)F, which microsomal CLint [6] is on record?
The microsomal CLint was 150 µL/min/mg.

And the microsomal CLint [7]?
Its microsomal CLint is 40 µL/min/mg.

And the Papp [3]?
The Papp was 8 ×10⁻⁶ cm/s.

With COC[C@@H](Oc1cc(C[C@@H]2C[S@@+]([O-])C[C@H](NCc3cccc(OC(C)C)c3)[C@H]2O)cc(F)c1N)C(F)(F)F as the molecule, how does the microsomal CLint [6] read?
Its microsomal CLint is 190 µL/min/mg.

What about the microsomal CLint [7] of the same molecule?
The microsomal CLint was 280 µL/min/mg.

And the logP [1]?
The logP was 3.6.

What about the Papp [3] of the same molecule?
Its Papp is 21 ×10⁻⁶ cm/s.

Which microsomal CLint [6] does the source give for COC[C@@H](Oc1cc(C[C@@H]2C[S@@+]([O-])C[C@H](NCc3cccc(OC(F)(F)F)c3)[C@H]2O)cc(F)c1N)C(F)(F)F here?
The microsomal CLint was 180 µL/min/mg.

What about the microsomal CLint [7] of the same molecule?
Its microsomal CLint is 300 µL/min/mg.

What about the logP [1] of the same molecule?
The logP was 3.7.

What about the Papp [3] of the same molecule?
The Papp was 31 ×10⁻⁶ cm/s.

What does the source list for COC[C@@H](Oc1cc(C[C@@H]2C[S@@+]([O-])C[C@H](NCc3cnn(CC(C)(C)C)c3)[C@H]2O)cc(F)c1N)C(F)(F)F?
microsomal CLint [6]: 380 µL/min/mg; microsomal CLint [7]: 140 µL/min/mg; logP [1]: 2.9; Papp [3]: 10 ×10⁻⁶ cm/s

With COC[C@@H](Oc1cc(C[C@@H]2C[S@@+]([O-])C[C@H](NCc3cc(CC(C)(C)C)on3)[C@H]2O)cc(F)c1N)C(F)(F)F as the molecule, how does the microsomal CLint [6] read?
Its microsomal CLint is 510 µL/min/mg.

And the microsomal CLint [7]?
The microsomal CLint was 580 µL/min/mg.

What about the logP [1] of the same molecule?
The logP was 3.1.

What about the pKa [2] of the same molecule?
The pKa was 4.9.

And the Papp [3]?
The Papp was 19 ×10⁻⁶ cm/s.

Which microsomal CLint [6] does the source give for COC[C@@H](Oc1cc(C[C@@H]2C[S@@+]([O-])C[C@H](NCc3cc(C(C)(C)C)ccn3)[C@H]2O)cc(F)c1N)C(F)(F)F here?
The microsomal CLint was 400 µL/min/mg.

What about the microsomal CLint [7] of the same molecule?
The microsomal CLint was 140 µL/min/mg.

And the logP [1]?
The logP was 3.5.

And the Papp [3]?
Its Papp is 19 ×10⁻⁶ cm/s.

Which Drug uptake [8] does the source give for CC(C)(C)c1cccc(CN[C@H]2C[S@+]([O-])C[C@@H](Cc3cc(F)c(N)c(OC(C(F)(F)F)C(F)(F)F)c3)[C@@H]2O)c1 here?
The Drug uptake was 0.8 nmol/g.

And the concentration at 4 h [9]?
Its concentration at 4 h is 900 nM.

And the bioavailability [10]?
The bioavailability was 14%.

And the clearance [11]?
The clearance was 129 mL/min/kg.

And the logP [1]?
The logP was 5.2.

And the pKa [2]?
Its pKa is 6.7.

What about the Papp [3] of the same molecule?
The Papp was 18 ×10⁻⁶ cm/s.

For CC(C)(C)c1cccc(CN[C@H]2C[S@@+]([O-])C[C@@H](Cc3cc(F)c(N)c(OC(C(F)(F)F)C(F)(F)F)c3)[C@@H]2O)c1, which logP [1] is on record?
The logP was 4.9.

What about the Papp [3] of the same molecule?
The Papp was 11 ×10⁻⁶ cm/s.

With COc1cc(C[C@@H]2C[S@@+]([O-])C[C@H](NCc3cccc(C(C)(C)C)c3)[C@H]2O)cc(F)c1N as the molecule, how does the logP [1] read?
Its logP is 3.5.

And the Papp [3]?
The Papp was 22 ×10⁻⁶ cm/s.

Which results are given for CC(C)(C)c1cccc(CN[C@H]2C[S@+]([O-])C[C@@H](Cc3cc(F)c(N)c(OCC(F)(F)F)c3)[C@@H]2O)c1?
Drug uptake [12]: 0.4 nmol/g; Drug uptake [13]: 0.7 nmol/g; Drug uptake [8]: 1.3 nmol/g; concentration at 4 h [14]: 2600 nM; concentration at 4 h [15]: 800 nM; concentration at 4 h [9]: 6100 nM; logP [1]: 4.3; Papp [3]: 19 ×10⁻⁶ cm/s

Which results are given for COC[C@@H](Oc1cc(C[C@@H]2C[S@@+]([O-])C[C@H](NCc3cccc(C(C)(C)C)c3)[C@H]2O)cc(F)c1N)C(F)(F)F?
Drug uptake [12]: 0.1 nmol/g; Drug uptake [13]: 0.2 nmol/g; Drug uptake [8]: 0.7 nmol/g; concentration at 4 h [14]: 1000 nM; concentration at 4 h [15]: 300 nM; concentration at 4 h [9]: 3800 nM; microsomal CLint [6]: 480 µL/min/mg; microsomal CLint [7]: 500 µL/min/mg; logP [1]: 3.9; Papp [3]: 18 ×10⁻⁶ cm/s

With CC(C)(C)c1cccc(CN[C@H]2C[S@+]([O-])C[C@@H](Cc3cc(F)c(N)c(O[C@H](CO)C(F)(F)F)c3)[C@@H]2O)c1 as the molecule, how does the logP [1] read?
Its logP is 3.7.

And the Papp [3]?
The Papp was 16 ×10⁻⁶ cm/s.

Which Papp [3] does the source give for CC(C)(C)c1cccc(CN[C@H]2C[S@+]([O-])C[C@@H](Cc3cc(O)c(N)c(F)c3)[C@@H]2O)c1 here?
The Papp was 9 ×10⁻⁶ cm/s.

Which microsomal CLint [6] does the source give for COC[C@@H](Oc1cc(C[C@@H]2C[S+]([O-])C[C@H](N)[C@H]2O)cc(F)c1N)C(F)(F)F (stereo not given in full) here?
The microsomal CLint was 180 µL/min/mg.

And the microsomal CLint [7]?
The microsomal CLint was 190 µL/min/mg.

What does the source list for [2H]C([2H])(N[C@H]1C[S@+]([O-])C[C@@H](Cc2cc(F)c(N)c(O[C@H](COC)C(F)(F)F)c2)[C@@H]1O)c1cccc(C(C)(C)C)c1?
Drug uptake [12]: 0.1 nmol/g; concentration at 4 h [15]: 400 nM; microsomal CLint [6]: 530 µL/min/mg; microsomal CLint [7]: 600 µL/min/mg; Papp [3]: 19 ×10⁻⁶ cm/s

Which Drug uptake [4] does the source give for COC[C@@H](Oc1cc(C[C@@H]2C[S@@+]([O-])C[C@H](NCc3cccc(C(C)C)c3)[C@H]2O)cc(F)c1N)C(F)(F)F here?
The Drug uptake was 0.2 nmol/g.

And the concentration at 4 h [5]?
Its concentration at 4 h is 1600 nM.

What about the microsomal CLint [6] of the same molecule?
Its microsomal CLint is 550 µL/min/mg.

What about the microsomal CLint [7] of the same molecule?
The microsomal CLint was 690 µL/min/mg.

And the logP [1]?
Its logP is 3.7.

What about the Papp [3] of the same molecule?
The Papp was 20 ×10⁻⁶ cm/s.
